Results on 74 molecules are retold here after PubChem BioAssay AID1943 (The Scripps Research Institute Molecular Screening Center, 2009).

Hit rate of the full screen: of about 1,600 compounds, about 500 (31%) were called active. The list is a sample of the results. A number with no mark means an inactive call.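 Rule for the calls: active = inhibition above the mean of all tested compounds plus 3 SD, cutoff set per campaign (cut at about 36% in these data); inactive = the rest.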

The experiment deals with Hepatitis C virus NS3 helicase. Kind of experiment: blockers of HCV NS3 DNA unwinding – biochemical, Cy5 molecular beacon fluorescence, triplicate, confirmation (AID 1943). Particulars: at 10.9 µM, active compounds read high. Summed up: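 Test system: HCV NS3 helicase fragment enzyme | Medium: MOPS buffer pH 6.5 with MgCl2, DTT, Tween20 and BSA | Also added: Annealed DNA duplex bearing Cy5/quencher molecular beacon strand, ATP as starter | Schedule: 0 and 60 min reads at 25 °C | Detection: Cy5 fluorescence quenching by beacon hairpin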
As to `O=C1NN(c2ccccc2)C(=O)/C1=C/c1ccc(-c2cccc(C(=O)O)c2)o1`, the inhibition (usually the change of the read-out against control, counted positive when it falls) is 54.1% (active).

Regarding `COc1cc(C2CC(=O)N3CN(Cc4ccccc4)CSC3=C2C#N)ccc1OCc1ccccc1` (centres undefined), the inhibition is 25%.

In the case of `CCOC(=O)c1c(-c2ccccc2)oc2cc(Br)c(O)c(C=O)c12`, the inhibition is 36.3% (active).

In the case of `Cc1nn2c(c1-c1ccccc1)N=C(c1ccco1)CC2c1ccccc1` (centres undefined), the inhibition is -12.4%.

Turning to `CCN(CC)CCOc1ccc2c(c1)C(=NNC(=O)c1ccccn1)c1cc(OCCN(CC)CC)ccc1-2`, the inhibition is 37.9% (active).

For the molecule `S=C(NCCc1ccccc1)N1CCCCC1`, the inhibition is -9.72%.

As for `Cc1ccc(OCC(=O)c2cc(C)n(Cc3ccco3)c2C)c([N+](=O)[O-])n1`, the inhibition is -9.23%.

With `CCOC(=O)c1nnn(-c2nc(OC)nc(N(C)C)n2)c1-c1ccccc1`, the inhibition was -9.79%.

On to `Cc1ccc(SC(CC(=O)c2ccc(C(C)(C)C)cc2)C(=O)O)cc1` (centres undefined), for which the inhibition was 74.6% (active).

For `O=C(CCl)NNc1cccc(Cl)n1`, the inhibition was -2.17%.

In the case of `c1ccc(CSc2nnc(-c3ccco3)c(-c3ccco3)n2)cc1`, the inhibition is 67% (active).

With `Cc1cc(C)c2nc(-c3ccco3)cc(C(=O)O)c2c1`, the inhibition was 79.1% (active).

With `COc1ccc(/C=C/C(=O)c2cc(Br)ccc(=O)c2O)cc1`, the inhibition is 82.1% (active).

In the case of `Fc1ccc(-c2ccc(-c3nn4c(-c5ccco5)nnc4s3)o2)cc1`, the inhibition is 12%.

As for `O=[N+]([O-])c1cc(Cl)cc(/C=N/NC(=S)Nc2cc(S(=O)(=O)N3CCOCC3)ccc2Cl)c1O`, the inhibition was 94.9% (active).

With `CCSc1nsc(NC(=O)Nc2cccc(C(C)=O)c2)n1`, the inhibition is -4.64%.

Regarding `CC(C)c1ccc(Nc2nnc(SCC(=O)c3nnc(-c4ccccc4)o3)s2)cc1`, the inhibition was 89.1% (active).

For `CC(=O)C1=C(O)C(=O)N(c2ccc(Br)cc2)C1c1ccc([N+](=O)[O-])cc1` (centres undefined), the inhibition is 46.5% (active).

`Cc1cc(O)c(C(=O)/C=C/c2c(F)c(F)c(F)c(F)c2F)c(=O)o1`: the inhibition is 69.6% (active).

Consider `COC(=O)COc1ccc2c(c1C)O/C(=C\c1ccco1)C2=O`, for which the inhibition was -7.55%.

`COc1cccc(CNC(=O)c2nnn(CC(=O)Nc3cc(Cl)ccc3C)c2N)c1`: the inhibition was 3.98%.

For `O=C(N/N=C/c1ccc([N+](=O)[O-])o1)c1cn(-c2ccccc2)nc1-c1ccc(F)cc1`, the inhibition was -4.3%.

For `Cc1ccc(C2=N/C(=C\c3ccc(OS(=O)(=O)c4ccc(C)cc4)cc3)C(=O)O2)cc1`, the inhibition is 27.4%.

As for `COc1ccc(/C=C(\NC(=O)c2ccc(OCC(C)C)cc2)C(=O)OCc2ccco2)cc1`, the inhibition is 11.2%.

As for `Cc1[nH]n(C(N)=S)c(=O)c1N=Nc1ccc(Cl)cc1Cl`, the inhibition is 10.9%.

As to `Cc1ccc(-c2nn(-c3ccccc3)cc2/C=C2\SC(=S)N(CCCCCC(=O)O)C2=O)o1`, the inhibition is 84.6% (active).

Take `COc1ccccc1N1CCN(C(=O)CCS(=O)(=O)c2ccc3c(c2)NC(=O)C(C)S3)CC1` (centres undefined): the inhibition is -19.2%.

Regarding `COc1ccc(NC(=O)CSc2ccc(-c3ccco3)nn2)c(OC)c1`, the inhibition was -10.9%.

With `CCOc1ccc(C2C3=C(CCCC3=O)N(CC(=O)O)C3=C2C(=O)CCC3)cc1`, the inhibition is -13.6%.

Take `Nc1ccc2nc3c(=O)[nH]c(=S)[nH]c3nc2c1`: the inhibition was 2.58%.

As to `Cc1ccccc1Nc1nnc(SCC(=O)c2cc3ccccc3o2)s1`, the inhibition was -10.8%.

`Cc1cccc(NC(=O)c2sc3nc4c(c(-c5ccco5)c3c2N)CCC4)c1`: the inhibition is -20.1%.

For the molecule `COc1cc(C2C(C(=O)c3ccco3)=C(O)C(=O)N2c2cc(C)on2)ccc1OCc1ccccc1` (centres undefined), the inhibition is 110% (active).

With `Clc1ccccc1CSc1nnc(-c2ccco2)c(-c2ccco2)n1`, the inhibition was 72% (active).

On to `N#C/C=C(/c1ccc(F)cc1)N1CCOCC1`, for which the inhibition was -4.32%.

With `Cc1ccc(S(=O)(=O)N/N=C\c2cc3c(cc2[N+](=O)[O-])OCO3)cc1`, the inhibition is -12%.

With `O=c1nc2s/c(=C\c3ccco3)c(=O)n2nc1Cc1ccccc1`, the inhibition is -17.8%.

Turning to `CS(=O)(=O)c1ccc2c(c1)SC1=NC(=O)/C(=C/c3ccco3)C(=N)N12`, the inhibition was 22.5%.

On to `COc1ccc(/C=C2\SC(=S)N(CCC(=O)Nc3cccc(C(=O)O)c3)C2=O)cc1OC`, for which the inhibition was 52.9% (active).

As for `Cc1ccc(C2Nc3cccc4cccc(c34)N2)cc1`, the inhibition is -28.1%.

As for `CC(=O)Nc1ccc(Nc2c3ccccc3nc3ccccc23)cc1`, the inhibition is 2.42%.

As to `CC(C)c1ccc(C2C(C(=O)c3ccco3)=C(O)C(=O)N2CC2CCCO2)cc1` (centres undefined), the inhibition is -11.7%.

Regarding `CS/C(=C\C(=O)c1ccco1)Nc1ccccc1Cl`, the inhibition is -6.86%.

As for `CC(=O)Oc1cccc(N2C(=O)CC(Nc3ccc(N4CCOCC4)cc3)C2=O)c1` (centres undefined), the inhibition is -24.2%.

Take `NS(=O)(=O)c1ccc(-c2ccc(/C=C3\SC(=O)NC3=O)o2)cc1`: the inhibition is -18.5%.

Turning to `CC1=NN(c2ccc(Cl)c(C(=O)O)c2)C(=O)/C1=C/c1ccc(-c2ccccc2[N+](=O)[O-])o1`, the inhibition is 73.3% (active).

For the molecule `COCCNC(=O)Nc1ccc2nc(-c3ccco3)c(-c3ccco3)nc2c1`, the inhibition is 43.5% (active).

On to `COc1cccc(C(=O)CC(=O)C(=O)Nc2ccc([N+](=O)[O-])cc2C)c1`, for which the inhibition was 16.8%.

On to `COc1ccc(OCC(=O)Nc2nnc(-c3ccco3)s2)cc1`, for which the inhibition was -10.9%.

On to `O=c1[nH]c(/C=C\c2cccc(C(F)(F)F)c2)nc(O)c1[N+](=O)[O-]`, for which the inhibition was -7.2%.

In the case of `CSc1c(SCc2ccccc2)cnn(Cc2ccccc2)c1=O`, the inhibition was -8.85%.

`COc1ccc(C)cc1-n1nnnc1SCC(=O)c1cc(C)n(Cc2ccco2)c1C`: the inhibition was 6.51%.

In the case of `COc1cc(/C=C2/C(=O)NN(c3cccc(Cl)c3)C2=O)cc(Br)c1O`, the inhibition was 57.7% (active).

Consider `Cc1ccc(C(=O)O)cc1-c1ccc(/C=C2\SC(=O)N(CC(=O)Nc3ccc4c(c3)OCO4)C2=O)o1`, for which the inhibition is 63.1% (active).

As to `COc1ccccc1C1/C(=C(/O)c2ccc(OC(C)C)cc2)C(=O)C(=O)N1c1cc(C)on1` (centres undefined), the inhibition is -6.81%.

Consider `Cc1ccc(/C=C/C(=O)Nc2ccc([N+](=O)[O-])c(NC(=O)/C=C/c3ccc(C)o3)c2)o1`, for which the inhibition was 62.1% (active).

As to `Cc1ccc(C)c(-n2c(SCC(=O)O)nc3sc4c(c3c2=O)CCCC4)c1`, the inhibition was 22.2%.

Take `CCC1C/C(=C/c2cccs2)C(=O)/C(=C/c2cccs2)C1` (centres undefined): the inhibition was -12.8%.

Regarding `Cc1occc1C(=O)N/N=C/c1ccc(-c2cccc([N+](=O)[O-])c2)o1`, the inhibition is -10.4%.

For the molecule `CCOC(=O)C1=C(O)/C(=C/c2cc(C)n(-c3ccccc3)c2C)N=C1C`, the inhibition is -7.36%.

Regarding `O=C(c1cccc(-n2cccc2)c1)N1CCN(S(=O)(=O)c2ccc(F)cc2)CC1`, the inhibition was -4.73%.

As to `O=C1N/C(=C/c2cccn2-c2ccccc2)C(=O)N1c1cccc(Cl)c1`, the inhibition is 6.32%.

As for `Cc1ccc(C(CC(=O)O)Nc2nc(N3CCCCC3)nc(N3CCCCC3)n2)cc1` (centres undefined), the inhibition is 79% (active).

On to `CC(Oc1ccccc1)C(=O)Nc1oc(-c2ccco2)c(-c2ccco2)c1C#N` (centres undefined), for which the inhibition is 61.5% (active).

Take `CCOC(=O)c1ccccc1N1C(=O)C2Sc3[nH]c(=O)sc3C(/C=C/c3ccccc3)C2C1=O` (centres undefined): the inhibition is 44.1% (active).

Regarding `O=C(CCCN1C(=O)/C(=C\c2ccco2)SC1=S)Nc1cccc2ccccc12`, the inhibition is 73.3% (active).

For the molecule `CN(C)c1ccc(N/C=C/C(=O)C(F)(F)F)cc1`, the inhibition is 2.03%.

Take `O=C1C=CC(=O)N1c1ccc(N2CCCCC2)cc1`: the inhibition was -18.6%.

Turning to `Cc1ccc(S(=O)(=O)NCCC(c2ccccc2)c2ccccc2)cc1C(=O)O`, the inhibition is 55.2% (active).

For the molecule `O=c1c2c(-c3ccccc3)ccnc2[nH]n1-c1ccccc1`, the inhibition is -13.5%.

`O=C(N/N=C/c1ccco1)c1csc2c1CCCC2`: the inhibition is -9.79%.

Take `CCOc1ccc(C(C(=O)NCCOC)N(CCOC)C(=O)CCC(=O)Nc2ccccn2)cc1` (centres undefined): the inhibition is -12.9%.

On to `Brc1ccccc1C1Nc2cccc3cccc(c23)N1`, for which the inhibition is -7.38%.

Regarding `CNS(=O)(=O)c1cccc(C(=O)NC2CCCc3ccccc32)c1` (centres undefined), the inhibition was -10.8%.
